Results as given in ChEMBL document CHEMBL1955838, “Asymmetric synthesis and evaluation of a hydroxyphenylamide voltage-gated sodium channel blocker in human prostate cancer xenografts” (Bioorg Med Chem, 2012).
Calls of active or inactive are those of the source. The rule behind the calls is not given here.

Tests used:
[1] = biological target: Sodium channel protein type 2 subunit alpha (Homo sapiens) (UniProt Q99250); test: Reversible inhibition of human voltage-gated sodium channel 1.2-mediated current expressed in HEK293 cells at -60 to +10 mV holding poteinitial at 1 to 10 uM after 5 mins measured after drug washout by patch clamp electrophysiology; type: cell-based
Sequence of Sodium channel protein type 2 subunit alpha (Homo sapiens) (Q99250 whole entry, looked up, the tested form may be a part): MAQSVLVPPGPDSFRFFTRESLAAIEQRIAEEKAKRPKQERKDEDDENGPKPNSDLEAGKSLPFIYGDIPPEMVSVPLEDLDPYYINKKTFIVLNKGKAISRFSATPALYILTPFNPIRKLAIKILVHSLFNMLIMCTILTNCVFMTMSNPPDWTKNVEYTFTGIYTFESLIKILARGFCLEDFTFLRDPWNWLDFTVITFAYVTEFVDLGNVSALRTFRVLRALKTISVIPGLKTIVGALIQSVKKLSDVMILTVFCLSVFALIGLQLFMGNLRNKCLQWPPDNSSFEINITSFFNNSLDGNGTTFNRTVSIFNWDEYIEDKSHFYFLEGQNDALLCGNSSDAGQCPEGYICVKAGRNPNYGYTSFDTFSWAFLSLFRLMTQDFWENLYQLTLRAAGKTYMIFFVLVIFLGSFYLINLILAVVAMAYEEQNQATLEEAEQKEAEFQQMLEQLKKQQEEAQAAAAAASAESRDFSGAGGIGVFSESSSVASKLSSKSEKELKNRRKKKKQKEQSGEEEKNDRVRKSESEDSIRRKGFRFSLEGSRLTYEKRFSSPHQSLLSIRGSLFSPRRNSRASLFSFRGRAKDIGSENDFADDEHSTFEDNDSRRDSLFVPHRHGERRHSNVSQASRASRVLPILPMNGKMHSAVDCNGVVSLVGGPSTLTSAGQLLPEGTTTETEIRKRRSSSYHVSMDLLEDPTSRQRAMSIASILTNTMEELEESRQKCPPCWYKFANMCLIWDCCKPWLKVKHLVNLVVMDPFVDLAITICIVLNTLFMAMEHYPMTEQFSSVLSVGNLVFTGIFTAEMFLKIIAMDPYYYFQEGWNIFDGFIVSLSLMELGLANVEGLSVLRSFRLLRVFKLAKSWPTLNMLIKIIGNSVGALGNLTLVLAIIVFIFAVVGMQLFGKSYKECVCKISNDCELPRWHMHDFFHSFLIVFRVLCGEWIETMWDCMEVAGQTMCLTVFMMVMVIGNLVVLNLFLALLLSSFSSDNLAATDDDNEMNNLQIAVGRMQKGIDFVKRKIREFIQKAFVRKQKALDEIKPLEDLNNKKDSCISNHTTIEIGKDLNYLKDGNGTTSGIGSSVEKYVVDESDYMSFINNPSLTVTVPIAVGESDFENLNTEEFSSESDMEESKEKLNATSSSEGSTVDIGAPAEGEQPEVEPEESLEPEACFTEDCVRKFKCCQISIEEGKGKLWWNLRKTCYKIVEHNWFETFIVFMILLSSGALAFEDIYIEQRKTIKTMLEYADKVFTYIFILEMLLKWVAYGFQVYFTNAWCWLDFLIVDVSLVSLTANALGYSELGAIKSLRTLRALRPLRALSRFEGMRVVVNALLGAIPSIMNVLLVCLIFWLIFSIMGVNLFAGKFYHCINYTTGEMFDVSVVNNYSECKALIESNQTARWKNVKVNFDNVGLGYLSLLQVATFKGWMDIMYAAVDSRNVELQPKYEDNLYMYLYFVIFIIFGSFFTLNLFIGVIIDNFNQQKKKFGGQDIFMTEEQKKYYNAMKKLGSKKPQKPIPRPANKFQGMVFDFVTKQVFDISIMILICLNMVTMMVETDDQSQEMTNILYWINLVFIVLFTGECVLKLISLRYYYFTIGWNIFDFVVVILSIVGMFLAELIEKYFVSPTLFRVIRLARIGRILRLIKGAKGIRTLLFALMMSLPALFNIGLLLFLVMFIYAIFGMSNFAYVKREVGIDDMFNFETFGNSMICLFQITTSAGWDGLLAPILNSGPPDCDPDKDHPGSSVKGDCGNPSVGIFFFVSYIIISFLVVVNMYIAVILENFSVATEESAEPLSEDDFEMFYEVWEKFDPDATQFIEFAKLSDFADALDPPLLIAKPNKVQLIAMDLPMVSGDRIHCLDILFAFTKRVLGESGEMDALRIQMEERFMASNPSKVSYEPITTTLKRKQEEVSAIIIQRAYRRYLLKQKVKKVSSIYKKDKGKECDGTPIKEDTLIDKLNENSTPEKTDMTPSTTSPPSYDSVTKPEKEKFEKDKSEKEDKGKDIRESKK
In short: (§1)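 Whole-cell patch clamp at 20–22 °C. Pipette solution CsCl/BAPTA/MgATP, pH 7.4; bath NaCl 130 mM, pH 7.4. ≥75% series resistance compensation; cells held at −100 mV for 5 min. Currents evoked by 25 ms steps from −60 to +10 mV every 15 s. Compound from 100 mM DMSO stock, perfused 5 min, then washout. Tonic block taken as peak current with drug versus drug-free.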

PC-3 [2] = test: Antitumor activity against human PC3 cells xenografted in athymic BALB/c nude mouse assessed as reduction in tumor volume at 10 mg/kg, ip qd administered every other day for 24 days measured on day 15; type: functional, organism-based; parameters: dose 10 mg/kg
In short: (§2)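 Male athymic nude mice (18–22 g) given 3 × 10^6 PC3 cells subcutaneously in right axillary region; randomized one week later into four groups of 6. Compound from DMSO stock diluted in PEG 400/PBS (1:1), given ip once every other day; vehicle control group. Tumor size by caliper, volume = length × width × height/2. One-way ANOVA or ANOVA on ranks with Tukey/Dunn post hoc; mean ± S.E.M.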

hERG (KCNH2) [3] = biological target: T1, hERG (KCNH2) (Homo sapiens, UniProt Q12809); test: Displacement of [35S]MK-0499 from human ERG at 30 uM after >90 mins by scintillation counting; settings: probe [35S]MK-0499
T1 sequence (Q12809 whole entry): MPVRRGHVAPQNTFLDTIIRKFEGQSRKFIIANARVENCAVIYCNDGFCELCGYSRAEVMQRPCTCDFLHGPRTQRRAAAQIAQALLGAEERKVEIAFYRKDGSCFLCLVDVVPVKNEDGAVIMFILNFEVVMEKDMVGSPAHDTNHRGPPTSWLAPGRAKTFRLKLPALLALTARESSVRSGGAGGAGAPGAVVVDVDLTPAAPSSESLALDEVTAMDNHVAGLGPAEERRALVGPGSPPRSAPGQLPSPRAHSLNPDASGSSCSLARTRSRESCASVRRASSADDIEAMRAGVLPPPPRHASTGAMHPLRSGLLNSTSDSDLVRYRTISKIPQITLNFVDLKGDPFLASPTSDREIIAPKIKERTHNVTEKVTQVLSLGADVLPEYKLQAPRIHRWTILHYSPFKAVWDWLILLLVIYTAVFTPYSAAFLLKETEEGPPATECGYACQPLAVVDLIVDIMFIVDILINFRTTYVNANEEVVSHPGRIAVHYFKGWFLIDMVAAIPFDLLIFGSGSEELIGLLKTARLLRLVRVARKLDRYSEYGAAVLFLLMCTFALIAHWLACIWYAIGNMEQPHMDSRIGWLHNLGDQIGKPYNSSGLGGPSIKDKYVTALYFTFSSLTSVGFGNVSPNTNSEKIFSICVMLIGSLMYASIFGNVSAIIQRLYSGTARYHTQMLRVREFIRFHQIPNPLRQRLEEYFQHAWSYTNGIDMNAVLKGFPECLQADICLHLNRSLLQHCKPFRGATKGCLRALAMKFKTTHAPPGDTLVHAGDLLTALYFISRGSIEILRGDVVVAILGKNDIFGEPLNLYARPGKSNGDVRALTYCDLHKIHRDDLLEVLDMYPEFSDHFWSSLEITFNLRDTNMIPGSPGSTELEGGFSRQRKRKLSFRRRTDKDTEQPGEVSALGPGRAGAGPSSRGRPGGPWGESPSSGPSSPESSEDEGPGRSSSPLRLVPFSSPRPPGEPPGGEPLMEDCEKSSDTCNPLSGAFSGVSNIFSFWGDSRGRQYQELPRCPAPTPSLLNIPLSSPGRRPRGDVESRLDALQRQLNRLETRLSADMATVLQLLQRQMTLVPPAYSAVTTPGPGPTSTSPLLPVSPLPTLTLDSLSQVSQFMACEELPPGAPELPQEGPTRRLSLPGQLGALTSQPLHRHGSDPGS
In short: (§3)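 Binding to membranes from HEK-293 cells stably expressing hERG, with 0.05 nM [35S]MK-499 in NaCl/KCl/HEPES buffer pH 7.4 with Mg2+ and Ca2+, 25 °C for >90 min. Filtered on BSA-presoaked GF/C plates, then scintillation counted. Five-point half-log titration, 0.3–30 μM. Percent inhibition relative to no-competitor control and 1 μM unlabeled MK-499; triplicate.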

PC-3 [4] = test: Antitumor activity against human PC3 cells xenografted in athymic BALB/c nude mouse assessed as reduction in tumor volume at 10 mg/kg, ip qd administered every other day for 24 days; type: functional; parameters: scale not given: the % may be the effect or the level left; settings: route intraperitoneal; in short: as §2
[5] = biological target: Sodium channel protein type 2 subunit alpha (Homo sapiens) (UniProt Q99250); test: Inhibition of human voltage-gated sodium channel 1.2-mediated current expressed in HEK293 cells at -60 to +10 mV holding poteinitial at 10 uM after 5 mins by patch clamp electrophysiology; type: cell-based; in short: as §1
hERG (KCNH2) [6] = biological target: T1, hERG (KCNH2); test: Displacement of [35S]MK-0499 from human ERG at 3 uM after >90 mins by scintillation counting; settings: probe [35S]MK-0499; in short: as §3
hERG (KCNH2) [7] = biological target: T1, hERG (KCNH2); test: Displacement of [35S]MK-0499 from human ERG at 0.3 uM after >90 mins by scintillation counting; settings: probe [35S]MK-0499; in short: as §3
CWR22R = test: (§4) Cytotoxicity against human CWR22Rv1 cells assessed as cell death at 25 uM after 24 hrs by propidium iodide staining-based FACS analysis; type: functional
In short: (§5)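 CWR22Rv1 cells seeded at 300,000/well in RPMI 1640 with 10% FBS, 2.5 mM L-glutamine and penicillin-streptomycin at 37 °C, 5% CO2, then switched to serum-free RPMI overnight. Compounds from DMSO stock diluted in serum-free RPMI, applied in triplicate. After treatment, cells trypsinized, fixed in 70% ethanol, RNase-treated (5 μg/mL), stained with propidium iodide (50 μg/mL), DNA content read by flow cytometry.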

[8] = biological target: Sodium channel protein type 9 subunit alpha (Homo sapiens, UniProt Q15858); test: Inhibition of human voltage-gated sodium channel 1.7 expressed in HEK293 cells assessed as changes in membranre potential after 45 mins by FRET analysis
Sequence of Sodium channel protein type 9 subunit alpha (Q15858 whole entry): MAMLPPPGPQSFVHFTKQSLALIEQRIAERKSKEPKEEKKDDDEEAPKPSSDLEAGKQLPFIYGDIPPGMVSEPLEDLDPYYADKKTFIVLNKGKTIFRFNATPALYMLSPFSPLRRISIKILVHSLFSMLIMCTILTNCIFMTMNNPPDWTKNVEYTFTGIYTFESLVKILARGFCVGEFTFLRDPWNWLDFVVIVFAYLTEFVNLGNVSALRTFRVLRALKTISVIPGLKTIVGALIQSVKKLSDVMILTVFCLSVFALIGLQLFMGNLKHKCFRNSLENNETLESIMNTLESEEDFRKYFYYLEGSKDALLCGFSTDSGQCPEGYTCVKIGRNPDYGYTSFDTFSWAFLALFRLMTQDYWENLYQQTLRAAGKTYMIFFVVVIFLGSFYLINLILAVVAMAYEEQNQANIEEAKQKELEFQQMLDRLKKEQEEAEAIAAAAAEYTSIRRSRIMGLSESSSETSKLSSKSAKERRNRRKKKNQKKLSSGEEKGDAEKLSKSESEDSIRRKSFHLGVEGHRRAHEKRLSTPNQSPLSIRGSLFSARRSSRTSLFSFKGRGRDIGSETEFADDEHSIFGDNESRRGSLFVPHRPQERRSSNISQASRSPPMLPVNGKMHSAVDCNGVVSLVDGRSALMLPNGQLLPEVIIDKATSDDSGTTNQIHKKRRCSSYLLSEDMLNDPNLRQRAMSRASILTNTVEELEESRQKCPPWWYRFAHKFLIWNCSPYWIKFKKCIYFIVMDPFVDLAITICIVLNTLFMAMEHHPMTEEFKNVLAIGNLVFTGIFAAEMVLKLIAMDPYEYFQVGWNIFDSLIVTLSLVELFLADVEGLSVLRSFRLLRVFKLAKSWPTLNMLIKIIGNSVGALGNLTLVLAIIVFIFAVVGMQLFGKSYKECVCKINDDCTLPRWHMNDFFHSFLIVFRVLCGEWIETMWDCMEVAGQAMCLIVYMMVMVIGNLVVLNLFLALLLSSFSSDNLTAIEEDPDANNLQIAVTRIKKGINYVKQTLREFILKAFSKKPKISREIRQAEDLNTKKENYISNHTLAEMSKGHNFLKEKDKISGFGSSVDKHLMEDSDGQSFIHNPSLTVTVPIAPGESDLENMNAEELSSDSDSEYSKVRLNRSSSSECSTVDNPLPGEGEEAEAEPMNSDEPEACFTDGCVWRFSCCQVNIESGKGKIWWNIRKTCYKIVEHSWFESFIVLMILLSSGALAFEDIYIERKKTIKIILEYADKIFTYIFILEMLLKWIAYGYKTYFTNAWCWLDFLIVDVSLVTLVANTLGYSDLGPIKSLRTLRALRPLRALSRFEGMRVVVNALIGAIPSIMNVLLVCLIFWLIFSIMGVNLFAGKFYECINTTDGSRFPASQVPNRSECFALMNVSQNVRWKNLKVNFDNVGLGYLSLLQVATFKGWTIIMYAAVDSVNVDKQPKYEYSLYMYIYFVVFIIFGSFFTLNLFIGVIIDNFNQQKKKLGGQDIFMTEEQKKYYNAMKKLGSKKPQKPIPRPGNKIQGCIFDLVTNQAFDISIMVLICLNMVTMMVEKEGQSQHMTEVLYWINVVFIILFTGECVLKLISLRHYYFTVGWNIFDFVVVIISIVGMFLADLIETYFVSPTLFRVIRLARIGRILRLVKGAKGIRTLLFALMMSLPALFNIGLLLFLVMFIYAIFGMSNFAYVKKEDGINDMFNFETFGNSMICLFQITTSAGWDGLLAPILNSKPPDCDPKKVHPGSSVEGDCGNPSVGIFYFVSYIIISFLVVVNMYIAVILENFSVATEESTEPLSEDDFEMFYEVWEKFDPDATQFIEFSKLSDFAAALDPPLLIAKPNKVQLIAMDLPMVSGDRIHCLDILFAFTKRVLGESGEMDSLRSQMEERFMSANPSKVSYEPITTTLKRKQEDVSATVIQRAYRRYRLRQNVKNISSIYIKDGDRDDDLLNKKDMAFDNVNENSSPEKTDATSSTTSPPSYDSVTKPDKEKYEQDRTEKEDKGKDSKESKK

hERG (KCNH2) [9] = biological target: T1, hERG (KCNH2); test: Displacement of [35S]MK-0499 from human ERG at 10 uM after >90 mins by scintillation counting; settings: probe [35S]MK-0499; in short: as §3
[10] = biological target: Sodium channel protein type 2 subunit alpha (Homo sapiens) (UniProt Q99250); test: Inhibition of human voltage-gated sodium channel 1.2-mediated current expressed in HEK293 cells at -60 to +10 mV holding poteinitial at 1 uM after 5 mins by patch clamp electrophysiology; type: cell-based; in short: as §1
[11] = Cytotoxicity against human CWR22Rv1 cells assessed as cell death at 25 uM after 72 hrs by propidium iodide staining-based FACS analysis; type: functional, CWR22R; in short: as §5
hERG (KCNH2) [12] = biological target: T1, hERG (KCNH2); test: Displacement of [35S]MK-0499 from human ERG at 1 uM after >90 mins by scintillation counting; settings: probe [35S]MK-0499; in short: as §3
[13] = as §4; type: functional, CWR22R; in short: as §5

| Structure (SMILES) | inhibition [1] | Activity (PC-3 [2]) | inhibition at […], 30 µM (hERG (KCNH2) [3]) [%] | Activity (PC-3 [4]) [%] | inhibition [5] [%] | inhibition at […], 3 µM (hERG (KCNH2) [6]) [%] | inhibition at […], 0.3 µM (hERG (KCNH2) [7]) [%] | Activity (CWR22R) | IC50 [8] [nM] | inhibition at […], 10 µM (hERG (KCNH2) [9]) [%] | inhibition [10] [%] | Activity [11] [%] | inhibition at […], 1 µM (hERG (KCNH2) [12]) [%] | Activity [13] [%] |
| --- | --- | --- | --- | --- | --- | --- | --- | --- | --- | --- | --- | --- | --- | --- |
| CCCCCCCC(O)(C(N)=O)c1cccc(Cl)c1 (racemic) | Active | Active | 78 | 62 | 87 | 15 | 15 | Active | 1810 | 51 | 31.9 | 25 | 17 | – |
| CCCCCCC[C@](O)(C(N)=O)c1cccc(Cl)c1 | Active | Active | – | 62 | 94.3 | – | – | – | – | – | 67.4 | 60 | – | 25 |
| CCCCCCC[C@@](O)(C(N)=O)c1cccc(Cl)c1 | Active | Active | – | 62 | 91.5 | – | – | Active | – | – | 34.9 | 40 | – | – |
